Reference: ChEMBL document CHEMBL5236549, “Discovery of 2-Sulfinyl-Diazabicyclooctane Derivatives, Potential Oral β-Lactamase Inhibitors for Infections Caused by Serine β-Lactamase-Producing Enterobacterales” (J Med Chem, 2021)

Columns and labels:
Klebsiella pneumoniae [1] = assay: Antibacterial activity against Klebsiella pneumoniae ATCC SR201218 assessed as reduction in bacterial growth by measuring minimum […] concentration incubated for 16 to 24 hrs by CLSI based two-fold serial dilution method; type: functional; conditions: time 16-24 hrs
Summary of the method: (§1)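 MPC₁ by broth microdilution: twofold serial dilutions of inhibitor in cation-adjusted Mueller Hinton broth containing ceftibuten at 1 μg/mL. Inoculum about 5 × 10⁴ cfu/well final, set from OD625. Incubation at 35 °C for 16−20 h. […] N = 1.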

Klebsiella pneumoniae [2] = assay: Antibacterial activity against Klebsiella pneumoniae ATCC BAA1705 assessed as reduction in bacterial growth by measuring minimum potentiating concentration incubated for 16 to 20 hrs by CLSI based two-fold serial dilution method; conditions: time 16-20 hrs
Klebsiella pneumoniae [3] = assay: Antibacterial activity against Klebsiella pneumoniae ATCC BAA1705 assessed as inhibition of bacterial growth incubated for 16 to 20 hrs by CLSI based two-fold serial dilution method
[4] = Inhibition of bacterial beta-lactamase CMY-2 using nitrocefin as substrate incubated for 20 mins; design: species or system Bacteria
Summary of the method: (§2)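 Nitrocefin hydrolysis read by absorbance. Enzyme titrated to give about 0.2 absorbance change over the no-enzyme control. Enzyme added to nitrocefin (final 50 μg/mL) plus inhibitor, no preincubation, read after 20 min at 35 °C. IC50 is 50% reduction of hydrolysis. N = 1.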

Escherichia coli [5] = assay: Antibacterial activity against Escherichia coli ATCC SR09613 assessed as inhibition of bacterial growth incubated for 16 to 20 hrs by CLSI based two-fold serial dilution method
Escherichia coli [6] = assay: Antibacterial activity against Escherichia coli ATCC SR34100 assessed as reduction in bacterial growth by measuring minimum […] concentration incubated for 16 to 24 hrs by CLSI based two-fold serial dilution method; type: functional; conditions: time 16-24 hrs; summary of the method: as §1
Escherichia coli [7] = assay: Antibacterial activity against Escherichia coli ATCC SR34100 assessed as inhibition of bacterial growth incubated for 16 to 20 hrs by CLSI based two-fold serial dilution method
Klebsiella pneumoniae [8] = assay: Antibacterial activity against Klebsiella pneumoniae ATCC SR201218 assessed as inhibition of bacterial growth incubated for 16 to 20 hrs by CLSI based two-fold serial dilution method
[9] = Inhibition of bacterial beta-lactamase KPC-2 using nitrocefin as substrate incubated for 20 mins; design: species or system Bacteria; summary of the method: as §2
Escherichia coli [10] = assay: Antibacterial activity against Escherichia coli ATCC SR09613 assessed as reduction in bacterial growth by measuring minimum […] concentration incubated for 16 to 24 hrs by CLSI based two-fold serial dilution method; type: functional; conditions: time 16-24 hrs; summary of the method: as §1
[11] = Inhibition of bacterial beta-lactamase CTX-M-15 using nitrocefin as substrate incubated for 20 mins; design: species or system Bacteria
[12] = Inhibition of bacterial beta-lactamase OXA-48 using nitrocefin as substrate incubated for 20 mins; design: species or system Bacteria; summary of the method: as §2
[13] = Stability in rat serum assessed as compound remaining at 5 micromol/L incubated for 30 mins by LC-MS/MS analysis; type: ADME, cell-free; conditions: dose 5 µmol/L, read-out: Stability
Summary of the method: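 Pooled rat serum incubated with 5 μmol/L compound for 30 min at 37 °C, in duplicate; aliquot mixed with methanol, centrifuged, supernatant analysed by LC/MS/MS for % remaining.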

[14] = Total clearance in rat by LC-MS/MS analysis; type: ADME; conditions: in vivo
[15] = Stability of the compound in phosphate buffer at pH 7.0 assessed as parent compound remaining at 40 degreeC measured after 16 hrs; type: physicochemical; conditions: read-out: Stability
Summary of the method: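 Compound held in pH 7.0 phosphate buffer at 40 °C for 16 h; amount remaining reported as %.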

[16] = Cmax in monkey at 10 mg/kg,po by LC/MS/MS analysis; type: ADME, organism-based, Macaca mulatta; design: dose 10 mg/kg, route po; conditions: rhesus monkey, in vivo
Summary of the method: (§3)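 Plasma of the parent acid measured by LC/MS/MS (methanol precipitation, positive ESI, external standard); oral values follow prodrug dosing (rat fed, dog and monkey fasted). AUC from 0 h to last time point by linear trapezoid; F from oral AUC versus iv AUC of the parent. N = 2 (rat, dog), N = 3 (monkey, mouse).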

[17] = Oral bioavailability in dog at 10 mg/kg by LC/MS/MS analysis; type: ADME, organism-based, Canis lupus familiaris; conditions: in vivo; summary of the method: as §3
[18] = Oral bioavailability in rat at 5 mg/kg by LC/MS/MS analysis; type: ADME, organism-based; conditions: in vivo; summary of the method: as §3
[19] = AUC in rat at 5 mg/kg,po by LC/MS/MS analysis; type: ADME, organism-based; design: dose 5 mg/kg, route po; conditions: in vivo; summary of the method: as §3
[20] = Oral bioavailability in monkey at 10 mg/kg by LC/MS/MS analysis; type: ADME, organism-based, Macaca mulatta; conditions: rhesus monkey, in vivo; summary of the method: as §3
[21] = Tmax in rat at 5 mg/kg,po by LC/MS/MS analysis; type: ADME, organism-based; conditions: in vivo
[22] = AUC in dog at 10 mg/kg,po by LC/MS/MS analysis; type: ADME, organism-based, Canis lupus familiaris; design: dose 10 mg/kg, route po; conditions: in vivo; summary of the method: as §3
[23] = Cmax in dog at 10 mg/kg,po by LC/MS/MS analysis; type: ADME, organism-based, Canis lupus familiaris; design: dose 10 mg/kg, route po; conditions: in vivo; summary of the method: as §3
[24] = Cmax in rat at 5 mg/kg,po by LC/MS/MS analysis; type: ADME, organism-based; design: dose 5 mg/kg, route po; conditions: in vivo; summary of the method: as §3
[25] = AUC in monkey at 10 mg/kg,po by LC/MS/MS analysis; type: ADME, organism-based, Macaca mulatta; design: dose 10 mg/kg, route po; conditions: rhesus monkey, in vivo; summary of the method: as §3
[26] = Tmax in dog at 10 mg/kg,po by LC/MS/MS analysis; type: ADME, organism-based, Canis lupus familiaris; conditions: in vivo
[27] = Tmax in monkey at 10 mg/kg,po by LC/MS/MS analysis; type: ADME, organism-based, Macaca mulatta; conditions: rhesus monkey, in vivo

Row | Structure (SMILES) | MPC (Klebsiella pneumoniae [1]) [µg/mL] | MPC (Klebsiella pneumoniae [2]) [µg/mL] | MIC (Klebsiella pneumoniae [3]) [µg/mL] | IC50 [4] [nM] | MIC (Escherichia coli [5]) [µg/mL] | MPC (Escherichia coli [6]) [µg/mL] | MIC (Escherichia coli [7]) [µg/mL] | MIC (Klebsiella pneumoniae [8]) [µg/mL] | IC50 [9] [nM] | MPC (Escherichia coli [10]) [µg/mL] | IC50 [11] [nM] | other results
1 | NCC[S@@+]([O-])[C@@H]1CC[C@@H]2CN1C(=O)N2O[C@H](F)C(=O)O.O=C(O)C(F)(F)F | 4 | <0.031 | > 32 | 431 | > 32 | 0.125 | > 32 | > 32 | 69 | 0.5 | 159 | 
2 | O=C([O-])[C@@H](F)ON1C(=O)N2C[C@H]1CC[C@H]2[S@+]([O-])CF.[Na+] | 2 | 0.5 | 32 | 113 | 32 | 0.25 | 32 | > 32 | 90 | 0.25 | 6 | 
3 | NC(=O)C[S@@+]([O-])[C@@H]1CC[C@@H]2CN1C(=O)N2O[C@H](F)C(=O)[O-].[Na+] | 4 | 0.063 | 32 | 57 | 32 | 0.25 | 32 | > 32 | 35 | 0.125 | 50 | 
4 | NC(=O)/C(C[S@@+]([O-])[C@@H]1CC[C@@H]2CN1C(=O)N2O[C@H](F)C(=O)[O-])=N\O.[Na+] (stereo in doubt) | 32 | 2 | > 32 | 143 | > 32 | 2 | > 32 | > 32 | 132 | 0.25 | 70 | 
5 | N#CC[S@@+]([O-])[C@@H]1CC[C@@H]2CN1C(=O)N2O[C@H](F)C(=O)[O-].[Na+] | 2 | <0.031 | > 32 | 96 | 32 | 0.25 | > 32 | > 32 | 39 | 0.125 | 7 | 
6 | O=C([O-])[C@@H](F)ON1C(=O)N2C[C@H]1CC[C@H]2[S@+]([O-])Cc1c[nH]cn1.[Na+] | 4 | 1 | 32 | 59 | > 32 | 1 | 32 | > 32 | 78 | 0.125 | 8 | 
7 | O=C([O-])[C@@H](F)ON1C(=O)N2C[C@H]1CC[C@H]2[S@+]([O-])CCCO.[Na+] | 2 | 0.5 | > 32 | 39 | > 32 | 1 | > 32 | > 32 | 38 | 0.063 | 10 | 
8 | Nc1ncc(C[S@@+]([O-])[C@@H]2CC[C@@H]3CN2C(=O)N3O[C@H](F)C(=O)[O-])s1.[Na+] | 4 | 0.25 | > 32 | 41 | > 32 | 1 | > 32 | > 32 | 88 | 0.5 | 10 | IC50 [12]: 981 nM
9 | CC(=O)NCC[S@@+]([O-])[C@@H]1CC[C@@H]2CN1C(=O)N2O[C@H](F)C(=O)[O-].[Na+] | 8 | 0.25 | > 32 | 101 | > 32 | 0.5 | > 32 |  | 7 | 0.063 | 101 | 
10 | NS(=O)(=O)[C@@H]1CC[C@@H]2CN1C(=O)N2OC(F)(F)C(=O)O.[Na+] |  |  |  | 1340 |  |  |  |  | 52 |  | 104 | remaining at 0.5 h, 5 µM [13]: 39%; clearance [14]: 84.5 mL/min/kg; remaining at 16 h [15]: 55%
11 | O=C([O-])[C@@H](F)ON1C(=O)N2C[C@H]1CC[C@H]2[S@+]([O-])CCO.[Na+] | 2 | 1 |  | 57 | > 32 | 0.5 | > 32 | > 32 | 36 | 0.125 | 16 | 
12 | C[S@@+]([O-])[C@@H]1CC[C@@H]2CN1C(=O)N2OC(F)(F)C(=O)[O-].[Na+] |  |  |  | 26 |  |  |  |  | 8 |  | 5 | clearance [14]: 289 mL/min/kg; remaining at 16 h [15]: 17%
13 | Cc1nnc(C[S@@+]([O-])[C@@H]2CC[C@@H]3CN2C(=O)N3O[C@H](F)C(=O)[O-])o1.[Na+] | 4 | 1 | > 32 | 36 | > 32 | 1 | > 32 | > 32 | 16 | 0.125 | 24 | 
14 | CCOC(=O)[C@@H](F)ON1C(=O)N2C[C@H]1CC[C@H]2[S@@+](C)[O-] |  |  |  |  |  |  |  |  |  |  |  | Cmax [16]: 4510 ng/mL; bioavailability [17]: 68.3%; bioavailability [18]: 74.4%; remaining at 16 h [15]: 11%; AUC [19]: 2300 ng·h/mL; bioavailability [20]: 29.9%; Tmax [21]: 0.5 h; AUC [22]: 26000 ng·h/mL; Cmax [23]: 10600 ng/mL; Cmax [24]: 2150 ng/mL; AUC [25]: 8320 ng·h/mL; Tmax [26]: 1 h; Tmax [27]: 1 h
15 | NS(=O)(=O)[C@@H]1CC[C@@H]2CN1C(=O)N2O[C@H](F)C(=O)[O-].[Na+] |  |  |  | 1110 |  |  |  |  | 977 |  | 249 | remaining at 0.5 h, 5 µM [13]: 78%; clearance [14]: 19.8 mL/min/kg; remaining at 16 h [15]: 91%
16 | NC(=O)OCC[S@@+]([O-])[C@@H]1CC[C@@H]2CN1C(=O)N2O[C@H](F)C(=O)[O-].[Na+] | 4 | 1 | > 32 | 64 | > 32 | 1 | > 32 | > 32 | 27 | 0.125 | 14 | 
17 | O=C([O-])[C@@H](F)ON1C(=O)N2C[C@H]1CC[C@H]2[S@+]([O-])C[C@@H](O)CO.[Na+] | 8 | 0.25 | > 32 | 52 | > 32 | 1 | > 32 | > 32 | 56 | 0.125 | 10 | 
18 | C[S@+]([O-])[C@@H]1CC[C@@H]2CN1C(=O)N2O[C@H](F)C(=O)[O-].[Na+] | 2 | 0.125 | 32 | 655 | 32 | 0.125 | 16 | > 32 | 443 | 0.5 | 445 | IC50 [12]: 32600 nM
